This is a sample that favours compounds with a hit; in the whole collection about 4% have one here.
XBP1 UPR activ: adaptive UPR (XBP1) activation | actives 0.33% (n = 330,000) | activation, % at 20 µM | CHO-XBP1 luciferase reporter, IRE1-XBP1 UPR activation, luminescence; percent of tunicamycin response, DMSO as zero;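 active = versus positive control, 20 µM dose yields 30% or more activation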;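 also: 100% = tunicamycin at 10 µg/mL and 0% = DMSO only wells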
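Material: CHO-XBP1 cells stably carrying IRE1-XBP1-driven luciferase reporter | Medium: F12 with 10% serum | Compound dosing: 20 µM single concentration, DMSO 1% | Incubation: Overnight seeding at 37 °C, 6 h compound treatment at 37 °C | Detection: Steady-Glo luminescence read | Read-out basis: % activation of reporter signal versus tunicamycin and DMSO controls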
ABHD5 PLIN5 PPI: ABHD5-PLIN5 protein interaction inhibition; Q00G26+Q8WTS1; Split G. princeps luciferase complementation, luminescence, 4 h; inhibition, % at 4 µM; actives 0.78% (n = 360,000); AID 602281;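 active = inhibition above the mean inhibition across every tested compound plus 3 SD, cut at about 22% in these data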;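 also: 0% = DMSO only wells and the 100% control is not disclosed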
Mdm2-MdmX inh: inhibitors of human Mdm2/MdmX interaction. actives 3% (n = 330,000). inhibition, % at 8 µM. AID 485346. SaOS-2 split-luciferase Mdm2/MdmX complementation, luminescence. O15151+Q00987;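 active = inhibition of at least 50% at 8 µM in the primary screen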
Target sequence (O15151 whole entry, looked up): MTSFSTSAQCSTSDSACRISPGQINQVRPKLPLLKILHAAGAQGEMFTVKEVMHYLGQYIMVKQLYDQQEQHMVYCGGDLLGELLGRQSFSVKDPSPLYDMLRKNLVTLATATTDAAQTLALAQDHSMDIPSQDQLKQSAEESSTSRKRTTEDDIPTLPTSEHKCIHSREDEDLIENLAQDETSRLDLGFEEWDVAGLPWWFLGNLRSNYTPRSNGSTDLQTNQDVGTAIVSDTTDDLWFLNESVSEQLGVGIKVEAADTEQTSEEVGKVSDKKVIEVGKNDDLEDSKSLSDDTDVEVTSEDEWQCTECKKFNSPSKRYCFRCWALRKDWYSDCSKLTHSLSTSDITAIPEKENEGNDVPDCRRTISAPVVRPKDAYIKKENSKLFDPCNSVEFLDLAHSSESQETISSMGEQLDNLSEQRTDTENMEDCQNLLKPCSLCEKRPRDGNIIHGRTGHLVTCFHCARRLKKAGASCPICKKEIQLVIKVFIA
Target sequence (Q00987 whole entry, looked up): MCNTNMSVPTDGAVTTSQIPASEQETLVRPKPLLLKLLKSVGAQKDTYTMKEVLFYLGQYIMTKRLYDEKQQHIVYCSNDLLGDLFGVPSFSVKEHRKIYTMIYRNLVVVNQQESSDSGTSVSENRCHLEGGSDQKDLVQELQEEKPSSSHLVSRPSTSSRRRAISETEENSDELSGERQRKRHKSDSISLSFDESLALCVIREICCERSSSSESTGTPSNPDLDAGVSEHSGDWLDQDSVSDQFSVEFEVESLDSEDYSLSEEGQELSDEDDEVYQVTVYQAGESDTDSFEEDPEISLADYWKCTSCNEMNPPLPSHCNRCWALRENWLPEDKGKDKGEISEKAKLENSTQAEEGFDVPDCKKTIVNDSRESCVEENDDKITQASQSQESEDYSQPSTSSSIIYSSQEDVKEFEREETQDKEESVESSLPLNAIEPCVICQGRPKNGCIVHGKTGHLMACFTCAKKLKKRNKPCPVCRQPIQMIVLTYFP
Exocytosis inh: blocks lytic granule exocytosis; TALL-104 LAMP-1 surface exposure, flow cytometry; cells stimulated with thapsigargin and PMA; inhibition, % at 10 µM; actives 0.66% (n = 360,000); AID 651702;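 active = inhibition above about 55%, limit read from the data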
CHOP UPR activ: apoptotic UPR (CHOP) activation | CHO-CHOP luciferase reporter, luminescence; percent of tunicamycin response over DMSO baseline | activation, % at 10 µM | actives 0.34% (n = 330,000) | AID 449763;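 active = at 10 µM dose, activation of 40% or more, normalized to positive control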;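 also: 100% = tunicamycin at 10 µg/mL and 0% = DMSO alone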
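Dosing – one dose, 10 µM in 0.5% DMSO · System – CHO-CHOP cells, stable luciferase reporter of PERK-eIF2a-CHOP signalling · Input – 500 cells/well · Control set – tunicamycin 10 µg/mL final as positive, DMSO-only wells as negative · Timing – 6 h compound treatment, 37 °C · Measure – % activation vs tunicamycin · Technique – luminescence read with Steady-Glo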
Mdm2 MdmX conf: human Mdm2/MdmX binding inhibition, confirmed; inhibition, % at 8 µM; shares compounds with Mdm2-MdmX inh; actives 55% (n = 10,000); luminescent assay; in the data active = inhibition above about 40%
Full FLuc ctr: inhibits full-length luciferase, flagging false Mdm2/MdmX hits; inhibition, % at 8 µM; shares compounds with Mdm2-MdmX inh; actives 77% (n = 6,200); SaOS-2 full-length luciferase counterscreen, luminescence;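 active = mean inhibition at 8 µM reaching about 37%, which flags the compound as non-specific, limit read from the data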;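 also: p53-null SaOS-2 cells with luciferase driven by a doxycycline-inducible promoter; compound on cells about two nights before reading with doxycycline added after day one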
Active calls of the source: *; . = no result shown.

SMILES	XBP1 UPR activ	ABHD5 PLIN5 PPI	Mdm2-MdmX inh	Exocytosis inh	CHOP UPR activ	Mdm2 MdmX conf	Full FLuc ctr
COc1ccc(-c2csc(NC(=O)CSc3nnc(Nc4ccccc4C)s3)n2)cc1	1.1	-10.7	41.5	-3.9	4.4	.	.
O=C(CNC(=O)c1ccc(OC(F)F)cc1)NCc1ccccn1	0.4	-5.5	9.3	-1.6	1.4	.	.
COc1ccc(NC(=O)C2(C)Cc3c(-c4ccc(NC(C)=O)cc4)ccnc3O2)cc1OC (stereo not given)	.	8.4	.	8.3	.	.	.
Cc1sc2ncnc(N3CCC(C(=O)Nc4ccc(Br)cc4Br)CC3)c2c1C	-4.5	4.3	56.9*	12.4	0.7	47.4*	87.4*
Cc1ccc(C(C)C)c(OCC(=O)Nc2ccc(N3CCN(S(C)(=O)=O)CC3)cc2)c1	1.3	-8.2	-2.4	-2.0	-0.5	.	.
Cc1onc(-c2ccccc2)c1C(=O)n1nnc2ccccc21	-2.5	-0.1	-4.8	-0.2	0.5	.	.
CSc1ccc(S(=O)(=O)N2c3ccccc3CC2C)cc1 (stereo not given)	-1.0	0.0	53.2*	42.6	3.3	54.2*	65.1*
Cc1c(N/N=C(\C#N)C(=O)c2ccc(Cl)cc2)c(=O)n(-c2ccccc2)n1C	.	2.5	.	8.3	.	.	.
COC(=O)c1c(C)[nH]c(-c2csc(N)n2)c1C	-1.2	-18.8	65.4*	17.8	0.3	61.0*	85.2*
O=c1[nH]c2ccccc2c2ccccc12	3.3	1.9	13.5	1.2	-2.3	.	.
C=CCc1cccc([C@@H]2[C@@H](C)CC[C@H]3C(=O)N4[C@@H](c5cc(OC)c(OC)c(OC)c5)c5[nH]c6ccccc6c5C[C@H]4C(=O)N23)c1	-2.5	.	71.5*	.	1.1	62.5*	60.3*
C(=N\Nc1nc2ccccc2[nH]1)/c1cccc2nccnc12	14.9	0.6	73.8*	29.0	8.2	64.9*	31.8
Fc1ccc(-c2nc3c(Cl)cc(C(F)(F)F)cn3c2Cc2cccc(F)c2)cc1	.	15.2	.	10.7	.	.	.
CCN(CC)CCNC(=O)c1ccc(N2CCCCC2)c(NS(=O)(=O)c2ccc(C)cc2)c1	-0.2	6.4	27.4	22.1	-1.6	.	.
C/C(=C\C(=O)c1ccccc1)NNc1nc2ccccc2s1	0.1	-4.3	-21.6	-4.0	4.9	.	.
CC(C)c1ccc(/C=N/NC(=O)CN(c2cccc(Cl)c2Cl)S(C)(=O)=O)cc1	5.5	-2.9	60.9*	14.6	0.7	6.2	.
COc1ccc2c(c1)O[C@H](c1ccc3c(c1)OCO3)[C@@H](OC(=O)N[C@H](C)C1CCCCC1)C2=O	20.7	.	59.4*	.	3.6	25.8	.
Cc1cccc(C(=O)N[C@H](C(=O)Nc2nc3ccccc3[nH]2)C(C)C)c1	14.0	-1.5	73.5*	14.4	-1.1	68.2*	99.6*
Cc1ccccc1C(=O)N=c1c(C#N)cc2c(=O)n3cccc(C)c3nc2n1Cc1ccco1	-0.2	.	3.0	.	-1.1	.	.
COCCCNC(=O)COc1ccc(Cl)c(C)c1	0.8	-1.4	34.5	-0.4	3.2	.	.
O=C(c1[nH]ncc1-c1cccc(Br)c1)C1CO1 (stereo not given)	-4.8	6.0	50.9*	-3.7	13.9	43.5*	50.8*
NS(=O)(=O)OCC1CCCCC1	0.7	7.1	-11.9	3.3	-0.8	.	.
CCN(CC)CCNc1cc(C)nc2c1C(=O)C(=O)C=C2N1CCCCC1	-1.1	4.8	64.9*	0.7	-1.1	67.2*	28.9
COc1cc(OC)cc(C(=O)O/N=C(\N)c2ccccn2)c1	0.3	-0.7	53.9*	-7.4	1.4	-4.3	.
COCC(=O)N1CCCc2ccccc21	1.9	3.2	12.5	0.1	0.2	.	.
SMILES	XBP1 UPR activ	ABHD5 PLIN5 PPI	Mdm2-MdmX inh	Exocytosis inh	CHOP UPR activ	Mdm2 MdmX conf	Full FLuc ctr
COc1cc(C(=O)N/N=C(\C)c2ccccn2)cc(OC)c1OC	-3.4	-1.1	76.7*	11.6	-3.1	24.6	.
COc1cccc(-c2sc3cc(OC)c(OC)cc3c2-c2ccc(OCCN3CCCCC3)cc2)c1	10.4	9.0	78.3*	61.9*	6.6	23.4	.
COc1ccc(CNC(=O)CNC(C)c2ccc(F)cc2)cc1 (stereo not given)	-1.3	-4.2	16.5	32.1	0.5	.	.
COC(=O)c1cccc(NC(=O)Nc2ccc(Cl)c(Cl)c2)c1	7.5	-11.7	80.5*	16.0	7.1	80.0*	40.2*
COc1ccc(NC(=O)c2ccc(CN3CCN(c4ccccc4)CC3)cc2)cc1	0.7	3.3	38.2	1.5	1.3	.	.
O=C(N/N=C/c1cnc(N2CCCCC2)s1)c1ccc(C(F)(F)F)cc1	-1.6	-3.1	68.9*	-1.6	-0.5	58.1*	37.4*
C=CCOc1ccc(C2C(C#N)=C(N)N(Nc3ccccc3)C3=C2C(=O)CCC3)cc1OC (stereo not given)	-3.3	0.5	6.5	0.2	-2.5	.	.
Cc1cc(C(=O)CN2C(=O)c3ccccc3C2=O)c(C)n1Cc1cccs1	-3.5	3.8	67.8*	2.0	-1.4	67.0*	102.2*
COc1ccc(Br)cc1/C=C/c1ccc2cccc(O)c2n1	3.5	-1.2	50.6*	7.3	5.9	37.9	.
CCCCCC(=O)N/N=C(\C)c1ccccn1	1.1	-6.9	60.5*	2.1	-1.2	7.7	.
COc1ccc(-c2nn(-c3ccccc3)cc2C(=O)Nc2cccc(S(=O)(=O)NC3=NCCC3)c2)cc1	2.7	-4.8	25.5	0.1	3.5	.	.
CC(C)(C)OC(=O)NCCCCCNC(=O)c1nc[nH]c1C(=O)NCC(=O)OCc1ccccc1	-3.1	5.3	65.6*	-2.9	0.4	45.5*	50.2*
COC(=O)c1c(C)n(-c2ccc(OC)cc2)c2ccc(O)cc12	-3.3	-2.5	66.5*	-7.2	-3.4	63.5*	20.4
CN1/C(=C\C(=O)c2cccs2)C(C)(C)c2ccccc21	-0.3	-5.1	-35.6	2.0	2.7	.	.
C/C(=N\NC(=O)c1cc(C)nc2ccccc12)c1ccccn1	5.3	-20.0	76.3*	-11.5	85.0*	66.7*	36.4*
COc1cccc(C(=O)N/N=C(/c2ccccc2)c2ccccn2)c1	1.9	-1.7	84.3*	2.5	22.0	78.7*	39.2*
NNC(=O)c1ccc(N2CCc3ccccc32)c([N+](=O)[O-])c1	-4.6	-5.5	-15.9	6.0	0.4	.	.
Cc1noc(NS(=O)(=O)c2ccc(NC(=O)c3ccc(Cl)c(S(=O)(=O)N(C)c4ccccc4)c3)cc2)c1C	0.4	-12.1	-8.2	-1.6	0.6	.	.
Cn1ncc(N=Cc2ccccc2[N+](=O)[O-])c1C(N)=O	-6.1	-9.5	19.6	-4.3	0.9	.	.
O=C(c1cc2ccccc2oc1=O)N1CCCC1	0.4	-2.4	1.6	-2.3	-2.1	.	.
